Assay outcomes from PubChem BioAssay.
Dynein transport: inhibitors of GR-EGFP nuclear translocation, primary screen, dynein cargo transport inhibitor project, imaging, high-content, 3617.4 mouse cells; z-score, hits read low; actives 0.47% (n = 220,000); test concentration mostly 20 µM; stimulated with dexamethasone, 1 µM; hits give low values; AID 1381, 2008;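 active means plate z-score of nuclear minus cytoplasmic receptor signal below a set negative limit, without overly bright fluorescence or cell loss, cut at about -3.5 in these data, passing the limit was not always enough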;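 further: z-score of nuclear minus cytoplasmic ring GR-EGFP intensity difference per well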
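Buffer or medium: tet-free, stripped-serum medium; reagent: dexamethasone at 1.0 µM final, 30 min; incubation: 48 h induction, 1 h compound, 30 min dex at 37 °C; measured by: formaldehyde fixation, Hoechst nuclear stain, 10x automated fluorescence imaging; read-out: nuclear-to-cytoplasmic GR-EGFP distribution per well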
EP2 antag: human EP2 receptor antagonists, primary screen, TR-FRET cAMP, C6 glioma cells; Prostaglandin E2 receptor EP2 subtype (Homo sapiens), P43116; C6 glioma cells expressing human EP2; cells stimulated with saturating PGE2; inhibition, % at 25 µM; actives 0.52% (n = 260,000); AID 1422, 2008;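 active means percent inhibition above 40 after rounding to a whole number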;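 further: rat C6 glioma host cells with rolipram phosphodiesterase inhibitor present; the protocol text gives 20 µM as final concentration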
Target sequence (P43116 whole entry, looked up): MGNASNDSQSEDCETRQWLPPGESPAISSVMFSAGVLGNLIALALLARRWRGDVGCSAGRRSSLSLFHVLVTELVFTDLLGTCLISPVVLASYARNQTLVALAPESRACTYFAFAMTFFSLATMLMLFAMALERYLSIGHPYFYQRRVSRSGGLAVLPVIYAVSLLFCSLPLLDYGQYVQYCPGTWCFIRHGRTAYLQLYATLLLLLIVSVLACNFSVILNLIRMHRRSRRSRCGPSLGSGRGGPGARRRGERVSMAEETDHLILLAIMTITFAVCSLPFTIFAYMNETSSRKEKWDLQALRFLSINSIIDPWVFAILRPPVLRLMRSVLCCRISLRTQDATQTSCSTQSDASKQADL
Hsp70 activator: Hsp70 transcriptional activators, primary screen, cell-based, HeLa, Hsp70 promoter luciferase, luminescence, 10 µM. actives 0.04% (n = 200,000). activation, % at 10 µM. HeLa Hsp70 promoter luciferase reporter; scaled: vehicle 0, proteasome-inhibitor control 100%;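 active means activation above the mean across all tested compounds plus 3 SD, cutoff set per campaign, cut at about 5.5% in these data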;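 further: 100% = MG132 at 30 µM as the positive control and 0% = DMSO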
EP2 mod: EP2 receptor modulators, cAMP readout, primary screen, cell-based, HTRF cAMP, PGE2 stimulation. Prostaglandin E2 receptor EP2 subtype (Homo sapiens), P43116. EP2-expressing cells, cAMP HTRF FRET, PGE2 co-stimulation. induction, % at 25 µM. actives 0.83% (n = 260,000). AID 940, 2007;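 active means compounds whose cAMP rise, as percent of the full-agonist control response, exceeds 60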;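 further: rat C6 glioma line stably carrying human EP2 under a CMV promoter; the protocol text gives 20 µM as final concentration; 100% = response of wells given 1 µM PGE2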
* marks the source's active call; other numbers are inactive results; / = not tested or not shown; ! = not active in a repeat. Shown are actives, neighbours in structure and some others; about 1.7% of the full set was active somewhere.

SMILES	Dynein transport	EP2 antag	Hsp70 activator	EP2 mod
C=C[C@@]1(C)CC(=O)[C@@]2(O)[C@](C)(O1)[C@@H](OC(C)=O)[C@@H](O)C1C(C)(C)CC[C@H](O)[C@@]12C (some centres not stated)	/	7.8	/	104.1*
COc1ccc(Cc2ccc3[nH]c(=O)cc(C)c3c2)cc1S(=O)(=O)O	/	39.8*	/	20.4
CSc1nc2sc3c(c2c2nnnn12)CCCC3	1.43	66.1*	0.5	14.1
CCC(C)(C)NC(=O)C(c1sccc1C)N(C(=O)c1csnn1)c1ccc(F)cc1 (configuration not stated)	/	-0.2	/	27.3
O=c1c2ccccc2nc(-c2ccco2)n1Cc1ccccc1	-0.577	-0.7	0.1	26.9
CCOc1ccccc1C1C(C#N)=C(N)Oc2n[nH]c(-c3cc(C)sc3C)c21 (configuration not stated)	/	8.7	/	56.4
COc1ccccc1NC(=S)N(Cc1ccccc1)Cc1ccccn1	-0.491	6.5	-0.4	34.1
O=S(=O)(c1cnc(Cl)c(Cl)c1)N1CCc2ccccc21	-4.32*	8.5	/	-18.6
COc1ccc(C2=NN(C(N)=O)C(O)(C(F)(F)F)C2)cc1 (configuration not stated)	/	13.0	/	-39.5
CCSc1nccc(-c2nn(-c3ccc(C)cc3)ccc2=O)n1	1.55	9.4	0.7	-4.2
c1ccc(CNC2=NCCC2)nc1	0.886	6.4	-0.2	12.4
Cc1cc(C)nc(NS(=O)(=O)c2ccc(NC(=S)NC(=O)/C=C/c3cccs3)cc2)n1	/	63.1*	/	-116.6
Cc1cccc(N2CCN(c3nc4ccccc4n4cnnc34)CC2)c1C	-1.51	10.5	-0.3	62.6*
FC(F)(F)c1cc(Oc2ccccc2)nc(-c2ccccn2)n1	-0.476	9.3	-0.4	8.5
COc1cc(N=c2ssnc2Cl)cc(OC)c1	-4.16	94.8*	0.6	-5.9
COc1ccc(N(C(=O)c2ccco2)C(C(=O)NC2CCCC2)c2ccc(N(C)C)cc2)cc1 (configuration not stated)	1.37	12.5	-0.2	33.2
C=CCSc1nc2ccccc2c(=O)n1CCc1ccccc1	/	9.9	/	70.0*
CCn1c(=O)c(C(=O)Nc2cccnc2)c(O)c2ccccc21	-0.135	/	-0.7	/
CS(=O)(=O)c1sc2nc(-c3cccs3)cc(-c3ccccc3)c2c1N	-0.403	48.8*	0.3	26.2
CCSc1nc2sc3c(c2c2nnc(SCC(=O)NCc4ccco4)n12)CCCC3	-1.53	49.4*	-0.4	/
Oc1cccc(-n2cnnn2)c1	/	14.4	/	-6.1
Cc1c2cccc(Sc3ccccc3)c2c2c3c(cccc13)[S+](c1ccccc1)C2 (configuration not stated)	/	42.2*	/	25.2
N#Cc1cn(-c2ccccc2)nc1C(=O)c1ccccc1	1.61	15.4	-0.2	62.4*
Cc1cc2nc(CCN3CCOCC3)n(S(=O)(=O)c3ccc(C(C)(C)C)cc3)c2cc1C	-0.326	1.9	-0.2	61.4*
Cc1cc(C)c2cc(CN(Cc3cccs3)S(=O)(=O)c3ccc(Cl)cc3)c(=O)[nH]c2c1	/	7.6	/	-36.5
SMILES	Dynein transport	EP2 antag	Hsp70 activator	EP2 mod
CCN(CC)c1ccc(CN2CCc3c(nc(N4CCOCC4)[nH]c3=O)C2)c(OC)c1	/	/	/	-9.2
CC(=O)N=c1sc2nc3ccccc3nc2n1N(C(C)=O)C(C)=O	-0.233	81.3*	-0.1	23.5
COC(=O)c1ccccc1Nc1ccccc1	-0.0243	9.2	-0.1	63.8*
COc1cccc(N=C2SC(C(=O)Nc3ccccc3F)CC(=O)N2C)c1 (configuration not stated)	2.92	162.7*	-0.3	-18.7
CCc1nc2sc3c(c2c2nnc(SCC(=O)N4CCOCC4)n12)CCC(C)C3 (configuration not stated)	/	12.5	/	20.8
CC(=O)Nn1cnc2c(c1=O)C1(CCCC1)Cc1ccccc1-2	2.32	6.4	-0.2	0.9
O=C1C(=O)c2ccccc2C(O)=C1C(CCc1ccccc1)C1=C(O)c2ccccc2C(=O)C1=O	/	42.1*	/	26.9
C=CCNC(=O)c1c(NC(=O)c2ccccc2C)sc2c1CCCC2	/	9.3	/	20.7
CSc1nc(=S)c2[nH]c(=S)[nH]c2[nH]1	-0.236	44.5*	/	23.6
CC(NC(=O)C(C)(C)C)c1nc(-c2ccncc2)n[nH]1 (configuration not stated)	/	6.4	/	12.4
COCCCn1c(SCC(=O)Nc2ccccc2C(F)(F)F)nc2ccccc2c1=O	/	6.7	/	49.0
CC(C)Cn1c(=O)c(C(=O)NCc2ccccn2)c(O)c2ccccc21	1.04	14.9	-0.3	61.9*
CCOC(=O)c1ccc(NC(=O)CSc2nnc(C3CCCCC3)n2CC)cc1	/	8.7	/	17.2
COc1ccc(S(=O)(=O)N2CCC(C(=O)NCc3ccc(F)cc3)CC2)cc1	/	8.7	/	11.4
CC1(C)CC(=O)C(C(C#Cc2ccccc2)C2=C(O)CC(C)(C)CC2=O)=C(O)C1	-1.96	39.4	-0.4	-31.3
O=c1oc2ccc3ccccc3c2cc1-c1cn2cc(Cl)ccc2n1	/	13.8	/	-16.3
O=C(Nc1ccc(Br)cc1)c1csc(-c2ccncc2)n1	-0.0517	174.3*	-0.4	-19.6
CCOc1ccc2cc(C#N)c(SCC(=O)Nc3nnc(CC)s3)nc2c1	/	22.0	/	73.1*
CCOc1ccc(NC(=O)Cn2sc3nc(C)cc(C)c3c2=O)cc1	-0.122	122.0*	/	-40.9
Nc1cc2nc3ccccc3oc-2cc1=O	-1.86	42.0*	/	-40.0
CCCC(=O)N1CCN(c2ccc(NC(=O)c3cc(OC)c(OC)c(OC)c3)cc2)CC1	/	6.8	/	4.7
COc1cc(CN2CCc3c(nc(N4CC(C)OC(C)C4)[nH]c3=O)C2)cc(OC)c1 (configuration not stated)	/	/	/	-9.9
Cc1nc(SCc2ccc(C(=O)O)cc2)nc2c1CCCC2	-0.684	6.1	-0.3	61.5*!
Cc1ccnc(NS(=O)(=O)c2ccc(NC(=O)/C=C/c3cccs3)cc2)n1	1.49	5.3	-0.1	-1.8
O=[N+]([O-])c1ccc(N(c2ccccc2)c2ccccc2)cc1	0.626	6.5	-0.3	60.7*
SMILES	Dynein transport	EP2 antag	Hsp70 activator	EP2 mod
COCC(C)n1c(C)cc(C(=O)CSc2nc3ccccc3c(=O)[nH]2)c1C (configuration not stated)	-0.74	6.9	-0.4	62.0*
COc1cc(-c2cc(C#N)on2)ccc1OCc1ccccc1	/	9.4	/	-15.9
CC1(C)Cc2c(sc3[nH]c(=S)n(Cc4ccco4)c(=O)c23)CO1	-1.85	40.3*	-0.3	37.3
Fc1ccc(CSc2ncnc3c2oc2ccccc23)cc1	0.0414	8.8	-0.2	42.6
Cc1ccc(S(=O)(=O)N2c3ccccc3OCC2c2ccccc2)cc1 (configuration not stated)	0.626	5.2	-0.4	46.5
Nc1c(C(=O)Nc2ccc(S(=O)(=O)N3CCCC3)cc2)sc2nc3ccccc3cc12	/	12.3	/	-38.7
